Data on 10 compounds can be found in ChEMBL document CHEMBL1156792, “Application of the dipeptidyl peptidase IV (DPPIV/CD26) based prodrug approach to different amine-containing drugs” (J Med Chem, 2010).

Data set [1] deals with Human immunodeficiency virus 1. The data set can be described thus: Antiviral activity against HIV1 3B infected in human CEM cells assessed as inhibition of virus-induced cytopathicity. In kind it is functional, organism-based. Conditions: Human immunodeficiency virus 1, 3B, CCRF-CEM. An outline of the steps: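 CEM cells (~4.5 × 10⁵/mL) were infected with HIV-1 IIIB at 100 CCID₅₀/mL and exposed to compound dilutions (final 0.62–2000 μM) at 37 °C. Giant cell formation was scored microscopically after 4–5 days. EC₅₀ is the concentration preventing syncytium formation by 50%.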
On the technique in general: Cytopathic effects are the visible damage that an infection or toxin causes in cultured cells.

Data set [2] in a line: Solubility in water. In kind it is physicochemical. An outline of the steps:
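Excess solid was suspended in deionized water, sonicated 10 min at room temperature, equilibrated overnight at room temperature and centrifuged. Supernatant was diluted into a five-point standard curve range. Concentration came from HPLC peak area against a DMSO-dissolved standard of known concentration.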

Data set [3] concerns Serum. The data set can be described thus: Stability in 20 % human serum assessed as 6-aminoquinoline formation after 2 hrs. In kind it is ADME, cell-free. The essentials: (§1)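 Prodrug (50 μM) in PBS with 0.1% DMSO was incubated at 37 °C with purified CD26 (1.5 mU) or 20% human or bovine serum in PBS. Samples taken at time points were quenched in cold methanol on ice, centrifuged at 4 °C and analyzed by RP-8 HPLC. Buffer A was 50 mM NaH₂PO₄ with 5 mM heptanesulfonic acid, pH 3.2; buffer B was acetonitrile.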

In data set [4] the test system is Serum. The data set can be described thus: Stability in 20 % bovine serum assessed as 6-aminoquinoline formation after 2 hrs. In kind it is ADME, cell-free, Bos taurus. Conditions: cattle. An outline of the steps: as §1
The subject of data set [5] is HeLa. Put plainly: Cytotoxicity against human HeLa cells assessed as inhibition of cell proliferation after 48 hrs. In kind it is functional, cell-based.
For data set [6], the system named is CCRF-CEM. Put plainly: Cytotoxicity against human CEM cells assessed as inhibition of cell proliferation after 48 hrs. In kind it is functional, cell-based.
Data set [7] concerns L1210. Put plainly: Cytotoxicity against mouse L1210 cells assessed as inhibition of cell proliferation after 48 hrs. In kind it is functional, cell-based. Particulars: L1210, 48 h. The essentials: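 L1210 cells were seeded at (5–7.5) × 10⁴ cells/well in 200 μL wells with compound. Cell number was counted by Coulter counter after 48 h. IC₅₀ is the concentration inhibiting proliferation by 50%.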

Data set [8] concerns Serum. The data set can be described thus: Stability in 20 % bovine serum assessed as 6-aminoquinoline formation within 4 hrs. Particulars: cattle. In kind it is ADME, cell-free, Bos taurus. An outline of the steps:
as §1

Data set [9] is described as follows: Stability assessed as 6-aminoquinoline formation in human recombinant CD26 measured within 4 hrs. In kind it is ADME. An outline of the steps:
as §1

The subject of data set [10] is Serum. Put plainly: Stability in 20 % human serum assessed as 6-aminoquinoline formation within 4 hrs. In kind it is ADME, cell-free. An outline of the steps:
as §1

Data set [11] has as its system Vaccinia virus. The data set can be described thus: Antiviral activity against Vaccinia virus Lederle infected in HEL cells assessed as inhibition of virus-induced cytopathicity in presence of vildagliptin. In kind it is functional, organism-based. Particulars: Orthopoxvirus vaccinia.
For data set [12], the system named is Vaccinia virus. The data set can be described thus: Antiviral activity against Vaccinia virus Lederle infected in HEL cells assessed as inhibition of virus-induced cytopathicity. In kind it is functional, organism-based. Conditions: Orthopoxvirus vaccinia.
The test system of data set [13] is Human alphaherpesvirus 1. The data set can be described thus: Antiviral activity against HSV1 KOS infected in HEL cells assessed as inhibition of virus-induced cytopathicity in presence of vildagliptin. Particulars: Human alphaherpesvirus 1, KOS. In kind it is functional, organism-based. The essentials:
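HEL cells were infected with HSV-1 (KOS) at 100 CCID₅₀/mL with compound. The CD26 inhibitor vildagliptin (20 μM) was added once at the start of infection.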

Data set [14] relates to Human alphaherpesvirus 1. Put plainly: Antiviral activity against HSV1 KOS infected in HEL cells assessed as inhibition of virus-induced cytopathicity. In kind it is functional, organism-based. Conditions: Human alphaherpesvirus 1, KOS. The essentials:
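HEL cell cultures in 96-well plates were infected with HSV-1 (KOS) at 100 CCID₅₀/mL in the presence or absence of compound.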

Data set [15] addresses Dipeptidyl peptidase 4 (Homo sapiens, UniProt P27487). Put plainly: Inhibition of human DPP4 from human Caco-2 cells. In kind it is cell-based.

Converted amounts (≈) assume the structure as drawn. Peptide text beside a SMILES is read from it. * marks the point of attachment. X2 = OC[C@H]1O[C@@H](n2cnc3c(N*)ncnc32)[C@@H](O)[C@@H]1O; X1 = O=c1nc(N*)ccn1[C@@H]1O[C@H](CO)[C@@H](O)[C@@H]1O

Sequence of Dipeptidyl peptidase 4 (P27487 whole entry): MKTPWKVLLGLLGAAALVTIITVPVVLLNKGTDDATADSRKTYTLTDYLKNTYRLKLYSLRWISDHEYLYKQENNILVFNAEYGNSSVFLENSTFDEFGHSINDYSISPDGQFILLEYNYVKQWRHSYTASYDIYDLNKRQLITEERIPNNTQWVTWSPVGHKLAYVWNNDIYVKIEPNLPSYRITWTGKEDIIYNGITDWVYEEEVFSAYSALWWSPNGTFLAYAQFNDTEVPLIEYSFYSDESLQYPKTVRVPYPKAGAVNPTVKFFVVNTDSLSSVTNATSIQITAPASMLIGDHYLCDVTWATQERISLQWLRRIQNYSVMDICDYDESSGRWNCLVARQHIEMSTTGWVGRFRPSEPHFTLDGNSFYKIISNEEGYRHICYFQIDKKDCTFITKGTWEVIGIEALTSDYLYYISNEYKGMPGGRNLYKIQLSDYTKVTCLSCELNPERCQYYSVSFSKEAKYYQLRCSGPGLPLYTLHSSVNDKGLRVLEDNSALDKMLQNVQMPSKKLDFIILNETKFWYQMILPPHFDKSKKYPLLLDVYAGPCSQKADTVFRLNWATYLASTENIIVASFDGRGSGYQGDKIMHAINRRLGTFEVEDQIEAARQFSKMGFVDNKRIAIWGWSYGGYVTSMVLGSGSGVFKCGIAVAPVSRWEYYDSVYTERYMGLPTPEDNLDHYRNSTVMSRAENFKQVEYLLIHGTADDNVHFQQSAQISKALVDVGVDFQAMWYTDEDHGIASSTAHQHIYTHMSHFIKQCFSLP

As a reminder, the EC50 is the concentration that produces a half-maximal response. Consider `CC(C)(C)[Si](C)(C)OC[C@H]1O[C@@H](n2ccc(N)nc2=O)[C@@H](O)[C@@H]1O[Si](C)(C)C(C)(C)C`, for which the half-maximal effective concentration (EC50) in data set [1] was 70 nM.
Broadly, the solubility is the concentration that dissolves in the medium under given conditions. On to `CC(C)[C@H](N)C(=O)N1CCC[C@H]1C(=O)Nc1ccc2ncccc2c1`, for which, in data set [2], the concentration in solution (solubility) came to 33.2 mg/mL (≈ 97.5 mM).
On the same count and under the same terms, with `N[C@@H](CC(=O)O)C(=O)N1CCC[C@H]1C(=O)Nc1ccc2ncccc2c1` the figure was 47.8 mg/mL (≈ 134 mM).
Turning to `Cc1cn([C@@H]2O[C@H](CO[Si](C)(C)C(C)(C)C)[C@@]3(OS(=O)(=O)C=C3N)[C@H]2O[Si](C)(C)C(C)(C)C)c(=O)nc1NC(=O)[C@@H]1CCCN1C(=O)[C@@H](NC(=O)[C@@H]1CCCN1C(=O)[C@@H](N)C(C)C)C(C)C`, the Activity is given as 20% in [3] and 40% in data set [4].
The compound `Nc1ccc2ncccc2c1` gave a solubility in [2] of 7.01 mg/mL (≈ 48.6 mM).
In general, IC50 refers to the concentration that inhibits the measured activity by half. Consider `CC(C)[C@H](N)C(=O)N[C@@H](C)C(=O)N[C@H](C(=O)N1CCC[C@H]1C(=O)Nc1ccn([C@@H]2O[C@H](CO)[C@@H](O)[C@@H]2O)c(=O)n1)C(C)C` (H-VAVP-X1), for which the figures for the IC50 in data set [5], in data set [6] and in data set [7] were 560 nM, 50 nM and 82 nM, respectively.
With `CC(C)[C@H](N)C(=O)N1CCC[C@H]1C(=O)N[C@H](C(=O)N1CCC[C@H]1C(=O)Nc1ccn([C@@H]2O[C@H](CO)[C@@H](O)[C@@H]2O)c(=O)n1)C(C)C` (H-VPVP-X1), the Activity in data set [8], in data set [9] and in data set [10] was 80% in each case. The IC50 in data set [5] was found to be 630 nM; in [6], 57 nM; in [7], 100 nM.
As for `CC(C)[C@H](N)C(=O)N1CCC[C@H]1C(=O)N[C@H](C(=O)N1CCC[C@H]1C(=O)Nc1ncnc2c1ncn2[C@@H]1O[C@H](CO)[C@@H](O)[C@@H]1O)C(C)C` (H-VPVP-X2), the solubility in [2] was determined as 34.7 mg/mL (≈ 52.7 mM). The half-maximal effective concentration (EC50) worked out at 135000 nM in data set [11], 16000 nM in [12], 238000 nM in data set [13] and 54000 nM in data set [14].
Regarding `Nc1ccn([C@@H]2O[C@H](CO)[C@@H](O)[C@@H]2O)c(=O)n1` [CYTARABINE], the half-inhibitory concentration (IC50) in data set [5] was determined as 260 nM.
For `Nc1ncnc2c1ncn2[C@@H]1O[C@H](CO)[C@@H](O)[C@@H]1O` [VIDARABINE], the concentration giving a half-maximal response (EC50) in data set [11] turned out to be 10000 nM; in data set [12], 8300 nM; in data set [13] it was 42000 nM; in data set [14], 35000 nM. In data set [15], 62 nM corresponded to half-maximal inhibition (IC50).
